Changes are numbered by the printed parent chain.
Tests used:
PfCRT 7G8+C350R = molecular target: T1, PfCRT 7G8+C350R (Plasmodium falciparum, UniProt W7FI62, C350R); experiment: Equilibrium dialysis binding, PfCRT variant in nanodiscs; conditions: for Bmax, binding at pH 5.5 / Bmax, binding at pH 7.5: equilibrium dialysis
T1 sequence (W7FI62 1-424 C350R): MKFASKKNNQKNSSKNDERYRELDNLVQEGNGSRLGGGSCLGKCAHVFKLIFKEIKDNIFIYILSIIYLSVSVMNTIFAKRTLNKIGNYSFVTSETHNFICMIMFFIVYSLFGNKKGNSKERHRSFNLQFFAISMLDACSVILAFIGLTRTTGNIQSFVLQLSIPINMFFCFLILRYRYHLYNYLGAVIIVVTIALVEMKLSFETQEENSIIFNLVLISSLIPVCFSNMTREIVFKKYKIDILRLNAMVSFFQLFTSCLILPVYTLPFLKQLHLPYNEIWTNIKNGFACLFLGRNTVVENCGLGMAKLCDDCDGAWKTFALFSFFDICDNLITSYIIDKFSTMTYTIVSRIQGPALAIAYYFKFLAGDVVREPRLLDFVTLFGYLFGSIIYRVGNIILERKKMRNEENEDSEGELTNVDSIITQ

PfCRT WT (3D7) = molecular target: T2, PfCRT WT (3D7) (Plasmodium falciparum, UniProt Q9N623); experiment: Transport; type: biochemical; conditions: for 1-min uptake, transport in proteoliposomes: 100 nM [3H]-drug, inwardly-directed pH gradient; for transport activity (in words): proteoliposomes
T2 sequence (Q9N623 1-424): T1 sequence (W7FI62 1-424 C350R) with S72C, T76K, S220A, D326N, R350C, L356I
Outline: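 PfCRT proteoliposomes (40 ng protein per assay) are loaded with 100 mM KPi, pH 7.5, and 2 mM β-mercaptoethanol. They are diluted into 100 mM Tris/Mes, pH 5.5, giving an inward pH gradient, with 100 nM [3H]-CQ (5.45 Ci/mmol) or [3H]-PPQ (15 Ci/mmol) for 1 min. Filter mock uptake without liposomes and control-liposome uptake are subtracted. Data come from 2 independent experiments, each with 4 technical replicates.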

[1] = tested on: P. falciparum Dd2^Dd2 parasite line; experiment: [3H]-drug accumulation assay in cultured parasites; type: cell-based, Plasmodium falciparum; conditions: 60 min, trophozoites
Outline: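 Sorbitol-synchronized early trophozoites (24–26 h) were magnet-purified and resuspended in bicarbonate-free RPMI 1640 (25 mM HEPES, 10 mM glucose, 0.2 mM hypoxanthine, pH 7.4), counted by hemocytometer. They were mixed with an equal volume of radiolabelled drug (10 nM [3H]-CQ before mixing) for 1 h at 37°C, spun through dibutyl phthalate, then scintillation counted. CAR was internal/external drug, corrected for uninfected erythrocytes, per 10^6 cells at 75 fl; 4–6 assays in duplicate.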

[2] = tested on: P. falciparum 7G8^7G8+F145I parasite line; experiment: Parasite drug susceptibility assay; type: cell-based, Plasmodium falciparum; conditions: for IC50: Plasmodium falciparum, 7G8, 72 h
Outline: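 Asynchronous asexual blood-stage parasites were seeded at 0.3% parasitemia and 1% hematocrit into 2-fold, 10-point test compound dilutions. Incubation was 72 h at 37°C under 5% O2/5% CO2/90% N2. Final parasitemia was read by flow cytometry. IC50 came from nonlinear regression, 4 independent assays in duplicate, with two-tailed Mann-Whitney U tests.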

[3] = tested on: P. falciparum 7G8^7G8 parasite line; experiment: Piperaquine survival assay; type: cell-based, Plasmodium falciparum; conditions: vs no-drug control
[4] = tested on: P. falciparum 7G8^7G8+F145I parasite line; experiment: Piperaquine survival assay; type: cell-based, Plasmodium falciparum; conditions: vs no-drug control
[5] = tested on: P. falciparum 7G8^7G8+C350R parasite line; experiment: Piperaquine survival assay; type: cell-based, Plasmodium falciparum; conditions: vs no-drug control
[6] = tested on: P. falciparum Dd2^Dd2 parasite line; experiment: Piperaquine survival assay; type: cell-based, Plasmodium falciparum; conditions: vs no-drug control
[7] = tested on: P. falciparum WT (3D7) parasite line; experiment: Piperaquine survival assay; type: cell-based, Plasmodium falciparum; conditions: vs no-drug control
[8] = tested on: P. falciparum ring-stage parasites; experiment: Piperaquine survival assay, summary in text; type: cell-based, Plasmodium falciparum
[9] = binding at pH 5.5, equilibrium dialysis, pH 5.5
[10] = binding at pH 7.5, equilibrium dialysis, pH 7.5

## CCN(CC)CCCC(C)Nc1ccnc2cc(Cl)ccc12 (stereo not drawn) [CQ, chloroquine]
PfCRT 7G8+C350R; [9]
  Kd: 130 ± 30 nM
PfCRT 7G8+C350R; [10]
  Kd: 300 ± 60 nM
PfCRT 7G8+C350R; pH 5.5
  Bmax, binding at pH 5.5: 0.37 ± 0.02 mol CQ/mol PfCRT
PfCRT 7G8+C350R; pH 7.5
  Bmax, binding at pH 7.5: 0.42 ± 0.03 mol CQ/mol PfCRT
PfCRT WT (3D7)
  1-min uptake, transport in proteoliposomes: 0.58 ± 0.08 nmol/mg
  transport activity (in words): minimal uptake
[1]; 5 nM [3H]-CQ
  [3H]-CQ CAR (cellular accumulation ratio): 26.3 ± 2.9
[2]
  IC50: 7.3 ± 0.4 nM

## Clc1ccc2c(N3CCN(CCCN4CCN(c5ccnc6cc(Cl)ccc56)CC4)CC3)ccnc2c1 [PPQ, piperaquine]
PfCRT 7G8+C350R; [9]
  Kd: 210 ± 30 nM
PfCRT 7G8+C350R; [10]
  Kd: 250 ± 40 nM
PfCRT 7G8+C350R; pH 5.5
  Bmax, binding at pH 5.5: 0.39 ± 0.02 mol CQ/mol PfCRT
  fold increase in Kd compared with 7G8 parental isoform: ~ 2 fold
PfCRT 7G8+C350R; pH 7.5
  Bmax, binding at pH 7.5: 0.41 ± 0.02 mol CQ/mol PfCRT
PfCRT WT (3D7)
  1-min uptake, transport in proteoliposomes: 0.51 ± 0.04 nmol/mg
  transport activity (in words): Minimal
[1]; 20 nM [3H]-PPQ
  [3H]-PPQ CAR (cellular accumulation ratio): 1861.3 ± 91.8
[2]; 72 h growth inhibition
  fold increase in IC90 compared to the isogenic 7G8 control line: 188 fold
[2]
  IC50: 28.7 ± 1 nM
[3]; 3.125 nM PPQ 48 h
  PSA 3.125 nM, percent survival: 93.8 ± 3.5%
[3]; 6.25 nM PPQ 48 h
  PSA 6.25 nM, percent survival: 87.1 ± 3.5%
[3]; 12.5 nM PPQ 48 h
  PSA 12.5 nM, percent survival: 76.7 ± 5.1%
[3]; 25 nM PPQ 48 h
  PSA 25 nM, percent survival: 48.3 ± 5.5%
[3]; 50 nM PPQ 48 h
  PSA 50 nM, percent survival: 4.9 ± 1.3%
[3]; 100 nM PPQ 48 h
  PSA 100 nM, percent survival: 1.6 ± 0.3%
[3]; 200 nM PPQ 48 h
  PSA 200 nM, percent survival: 1.4 ± 0.2%
[3]; 400 nM PPQ 48 h
  PSA 400 nM, percent survival: 0.66 ± 0.20%
[3]; 800 nM PPQ 48 h
  PSA 800 nM, percent survival: 0.56 ± 0.17%
[3]; 1600 nM PPQ 48 h
  PSA 1600 nM, percent survival: 0.54 ± 0.20%
[4]; 3.125 nM PPQ 48 h
  PSA 3.125 nM, percent survival: 95.7 ± 3.1%
[4]; 6.25 nM PPQ 48 h
  PSA 6.25 nM, percent survival: 83.4 ± 4.5%
[4]; 12.5 nM PPQ 48 h
  PSA 12.5 nM, percent survival: 62.3 ± 4.1%
[4]; 25 nM PPQ 48 h
  PSA 25 nM, percent survival: 44.5 ± 2.4%
[4]; 50 nM PPQ 48 h
  PSA 50 nM, percent survival: 8.5 ± 1.2%
[4]; 200 nM PPQ 48 h
  PSA 200 nM, percent survival: 8.6 ± 2.4%
[4]; 400 nM PPQ 48 h
  PSA 400 nM, percent survival: 12.7 ± 2.5%
[4]; 800 nM PPQ 48 h
  PSA 800 nM, percent survival: 13.1 ± 3.9%
[4]; 1600 nM PPQ 48 h
  PSA 1600 nM, percent survival: 14.7 ± 4.2%
[5]; 3.125 nM PPQ 48 h
  PSA 3.125 nM, percent survival: 96.6 ± 2.4%
[5]; 6.25 nM PPQ 48 h
  PSA 6.25 nM, percent survival: 90.7 ± 5.1%
[5]; 12.5 nM PPQ 48 h
  PSA 12.5 nM, percent survival: 79.8 ± 5.5%
[5]; 25 nM PPQ 48 h
  PSA 25 nM, percent survival: 62.1 ± 9.6%
[5]; 50 nM PPQ 48 h
  PSA 50 nM, percent survival: 31.8 ± 9.3%
[5]; 100 nM PPQ 48 h
  PSA 100 nM, percent survival: 7.7 ± 2.5%
[5]; 200 nM PPQ 48 h
  PSA 200 nM, percent survival: 9.5 ± 1.2%
[5]; 400 nM PPQ 48 h
  PSA 400 nM, percent survival: 10.5 ± 1.1%
[5]; 800 nM PPQ 48 h
  PSA 800 nM, percent survival: 6.6 ± 0.46%
[5]; 1600 nM PPQ 48 h
  PSA 1600 nM, percent survival: 5.9 ± 0.9%
[6]; 3.125 nM PPQ 48 h
  PSA 3.125 nM, percent survival: 95.9 ± 2.1%
[6]; 6.25 nM PPQ 48 h
  PSA 6.25 nM, percent survival: 83.6 ± 6.1%
[6]; 12.5 nM PPQ 48 h
  PSA 12.5 nM, percent survival: 67.7 ± 11.9%
[6]; 25 nM PPQ 48 h
  PSA 25 nM, percent survival: 35.3 ± 12.2%
[6]; 50 nM PPQ 48 h
  PSA 50 nM, percent survival: 7.6 ± 3.3%
[6]; 100 nM PPQ 48 h
  PSA 100 nM, percent survival: 1.7 ± 0.2%
[6]; 200 nM PPQ 48 h
  PSA 200 nM, percent survival: 1.1 ± 0.10%
[6]; 400 nM PPQ 48 h
  PSA 400 nM, percent survival: 1.1 ± 0.24%
[6]; 800 nM PPQ 48 h
  PSA 800 nM, percent survival: 0.89 ± 0.16%
[6]; 1600 nM PPQ 48 h
  PSA 1600 nM, percent survival: 0.87 ± 0.10%
[7]; 3.125 nM PPQ 48 h
  PSA 3.125 nM, percent survival: 81.2 ± 19.6%
[7]; 6.25 nM PPQ 48 h
  PSA 6.25 nM, percent survival: 12.1 ± 6.8%
[7]; 12.5 nM PPQ 48 h
  PSA 12.5 nM, percent survival: 7.2 ± 1.5%
[7]; 25 nM PPQ 48 h
  PSA 25 nM, percent survival: 11.0 ± 1.7%
[7]; 50 nM PPQ 48 h
  PSA 50 nM, percent survival: 4.9 ± 1.1%
[7]; 100 nM PPQ 48 h
  PSA 100 nM, percent survival: 1.3 ± 0.35%
[7]; 200 nM PPQ 48 h
  PSA 200 nM, percent survival: 1.2 ± 0.54%
[7]; 400 nM PPQ 48 h
  PSA 400 nM, percent survival: 0.61 ± 0.19%
[7]; 800 nM PPQ 48 h
  PSA 800 nM, percent survival: 0.62 ± 0.16%
[7]; 1600 nM PPQ 48 h
  PSA 1600 nM, percent survival: 0.51 ± 0.17%
[8]; PPQ-S parasites, concentrations of 200 nM or more
  survival in PPQ survival assay: ≤ 1%
[8]; standard assay concentration of 200 nM PPQ, 48 h, edited 7G8+F145I and 7G8+C350R lines (Fig. 3l)
  survival in PPQ survival assay: 9–10%

From paper PMC6911266 (Nature, 2019)
